{"data": "Measurements from different studies", "target": "Serine/threonine-protein kinase D2 (PRKD2, Homo sapiens, UniProt Q9BZL6)", "Sequence (Q9BZL6 1-878, as in one of the studies)": "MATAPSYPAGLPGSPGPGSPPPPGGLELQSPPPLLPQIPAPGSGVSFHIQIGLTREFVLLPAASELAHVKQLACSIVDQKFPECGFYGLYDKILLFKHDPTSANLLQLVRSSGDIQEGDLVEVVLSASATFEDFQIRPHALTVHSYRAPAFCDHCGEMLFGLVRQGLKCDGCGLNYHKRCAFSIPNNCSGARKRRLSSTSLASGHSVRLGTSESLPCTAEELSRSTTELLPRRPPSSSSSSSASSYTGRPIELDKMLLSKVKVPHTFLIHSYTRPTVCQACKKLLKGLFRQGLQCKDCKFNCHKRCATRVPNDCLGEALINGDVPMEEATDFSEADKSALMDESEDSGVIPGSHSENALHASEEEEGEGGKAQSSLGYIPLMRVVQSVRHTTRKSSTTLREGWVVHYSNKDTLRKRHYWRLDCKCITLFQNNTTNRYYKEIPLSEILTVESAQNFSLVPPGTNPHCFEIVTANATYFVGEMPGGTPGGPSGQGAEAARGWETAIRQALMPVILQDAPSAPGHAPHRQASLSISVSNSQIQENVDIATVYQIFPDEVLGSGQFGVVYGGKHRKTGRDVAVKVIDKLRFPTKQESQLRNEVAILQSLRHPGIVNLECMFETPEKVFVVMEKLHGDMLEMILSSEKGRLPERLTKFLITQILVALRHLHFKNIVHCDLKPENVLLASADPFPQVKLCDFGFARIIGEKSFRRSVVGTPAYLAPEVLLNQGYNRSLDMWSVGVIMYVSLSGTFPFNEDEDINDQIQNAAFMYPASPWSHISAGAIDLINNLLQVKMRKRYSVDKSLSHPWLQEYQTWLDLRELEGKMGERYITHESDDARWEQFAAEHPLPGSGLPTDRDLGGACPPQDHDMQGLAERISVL"}
{"SMILES": "Cn1nc(C(F)(F)F)cc1-c1cnc(N2CCc3cc(S(=O)(=O)Nc4c(F)cc(Cl)cc4F)cc(N4CCCC4=O)c32)nc1", "observed": "cell-free assay", "technique": "competition with immobilised ligand", "concentration": "1 µM", "endpoint": "remaining binding", "result": "95%"}
{"SMILES": "Cc1ccc(Nc2nccc(N(C)c3ccc4c(C)n(C)nc4c3)n2)cc1S(N)(=O)=O", "observed": "enzyme activity", "mode": "inhibitor", "concentration": "10 µM", "endpoint": "inhibition", "result": "15%"}
{"SMILES": "N#CC1c2c([nH]c3c(Cl)c(Cl)ccc23)C(=O)NC12CCCCC2 (racemic)", "observed": "thermal stability", "technique": "DSF", "concentration": "10 µM", "endpoint": "ΔTm", "result": "0.1 °C"}
{"SMILES": "O=C1Nc2ccc(Cl)cc2C1=Cc1cc(Cl)c(O)c(Cl)c1", "observed": "cell-free assay", "concentration": "0.5 µM", "endpoint": "remaining signal", "result": "95.5%"}
{"SMILES": "CCCCNc1ncc2c(-c3ccc(F)cc3)nn(C[C@H]3CC[C@H](N)CC3)c2n1", "observed": "target engagement in cells", "mode": "inhibitor", "technique": "chemoproteomics", "concentration": "20 mM", "endpoint": "inhibition", "result": "28.3%"}
{"SMILES": "CC(C)(C)c1nc(-c2cccc(NS(=O)(=O)c3c(F)cccc3F)c2F)c(-c2ccnc(N)n2)s1", "observed": "enzyme activity", "mode": "inhibitor", "technique": "radiometric", "concentration": "1 µM", "endpoint": "remaining activity", "result": "30%"}
{"SMILES": "CC(=O)Nc1c(C(C)=O)c(=O)n(C)c2nc(-c3ccc(Cl)cc3Cl)c(-c3ccc(Cl)cc3)cc12", "observed": "cell-free assay", "technique": "competition with immobilised ligand", "concentration": "1 µM", "endpoint": "remaining binding", "result": "100%"}
{"SMILES": "Cc1ccc(C(=O)NCc2ccsc2)cc1C#Cc1cn(C(C)C)c2ncnc(N)c12", "observed": "enzyme activity", "mode": "inhibitor", "concentration": "1 µM", "endpoint": "activity vs control", "result": "71%"}
{"SMILES": "CCN1CCC2(CC1)NC(=O)c1c(c3ccc(Cl)c(Cl)c3n1C)C2C#N (racemic)", "observed": "thermal stability", "technique": "DSF", "concentration": "10 µM", "endpoint": "ΔTm", "result": "0.6 °C"}
{"SMILES": "Cn1cncc1C1=CN(c2ncnc3[nH]cnc23)CCS1", "observed": "enzyme activity", "mode": "inhibitor", "technique": "radiometric", "concentration": "50 nM", "endpoint": "inhibition", "result": "38.2%"}
{"SMILES": "Cn1c2c(c3ccc(Cl)c(Cl)c31)C(C#N)C1(CCCCC1)NC2=O (racemic)", "observed": "thermal stability", "technique": "DSF", "concentration": "10 µM", "endpoint": "ΔTm", "result": "0.1 °C"}
{"SMILES": "COc1cc2ncnc(Nc3ccc(Oc4ccccc4)c(C)c3C)c2cc1OC", "observed": "enzyme activity", "mode": "inhibitor", "concentration": "1 µM", "endpoint": "inhibition", "result": "2%"}
{"SMILES": "Cc1sc(C(=O)NC2COC2)cc1-n1cc(NC(=O)Nc2c(F)cccc2Cl)cn1", "observed": "enzyme activity", "mode": "inhibitor", "concentration": "10 µM", "endpoint": "remaining activity", "result": "95.7%"}
{"SMILES": "CCCOc1ccc(OC)c(F)c1C(=O)c1ccc(C(=O)N[C@@H]2CNC[C@H]2NC(=O)c2ccc3[nH]ncc3c2)cc1", "observed": "enzyme activity", "mode": "inhibitor", "concentration": "10 µM", "endpoint": "remaining activity", "result": "48%"}
{"SMILES": "COc1cc(Cl)c(C(=O)N[C@@H](CN[C@H]2CC[C@@H](N)CC2)Cc2ccc(C#N)cc2)cc1-c1ccc(CN[C@H](C)c2ccc(C)cc2)o1", "observed": "enzyme activity", "mode": "inhibitor", "concentration": "1 µM", "endpoint": "remaining activity", "result": "109%"}
{"SMILES": "Cc1cc(NC(=O)c2cccc3cc(-c4cccc5[nH]nc(N)c45)ccc23)ccc1F", "observed": "enzyme activity", "mode": "inhibitor", "concentration": "0.1 µM", "endpoint": "activity vs control", "result": "91%"}
{"SMILES": "Cc1c(NC(=O)c2cc(C(N)=O)nc3cc(F)ccc23)c(C(F)(F)F)nn1Cc1ccc(C(C)(C)C)cc1", "observed": "cell-free assay", "technique": "competition with immobilised ligand", "concentration": "1 µM", "endpoint": "remaining binding", "result": "100%"}
{"SMILES": "CCN(CC)c1ccc(C2=NNC(=O)CC2C)cc1[N+](=O)[O-] (stereo not drawn)", "observed": "enzyme activity", "mode": "inhibitor", "concentration": "10 µM", "endpoint": "remaining activity", "result": "106%"}
{"SMILES": "CSc1cccnc1N1CCN(Cc2nc3ccccc3[nH]2)CC1", "observed": "cell-free assay", "technique": "competition with immobilised ligand", "concentration": "1 µM", "endpoint": "remaining binding", "result": "100%"}
{"SMILES": "CNC(=O)c1cc(Oc2ccc(NC(=O)Nc3ccc(Cl)c(C(F)(F)F)c3)cc2)ccn1", "observed": "enzyme activity", "mode": "inhibitor", "concentration": "10 µM", "endpoint": "inhibition", "result": "15%"}
{"SMILES": "COc1cccc(CNC(=O)c2nc3scc(COCc4ccc(C(=O)O)cc4)c3c(=O)[nH]2)c1", "observed": "cell-free assay", "technique": "competition with immobilised ligand", "concentration": "1 µM", "endpoint": "remaining binding", "result": "100%"}
{"SMILES": "Cc1cnc(NC2CCOCC2)nc1-n1cnc(C(=O)NC(CN)c2cc(F)cc(Cl)c2)c1 (stereo not drawn)", "observed": "enzyme activity", "mode": "inhibitor", "technique": "radiometric", "concentration": "1 µM", "endpoint": "remaining activity", "result": "5%"}
{"SMILES": "Cn1cnc(Br)c1C1=CN(c2ncnc3[nH]cnc23)CCS1", "observed": "enzyme activity", "mode": "inhibitor", "technique": "radiometric", "concentration": "2 µM", "endpoint": "inhibition", "result": "95.6%"}
{"SMILES": "CCN(CC)CCNC(=O)c1c(C)[nH]c(/C=C2\\C(=O)Nc3ccc(F)cc32)c1C", "observed": "enzyme activity", "mode": "inhibitor", "concentration": "10 µM", "endpoint": "inhibition", "result": "88%"}
{"SMILES": "COc1cc(-c2cn(C3CCc4ccccc4N(CC(F)(F)F)C3=O)nn2)ccc1-n1ccc(C)n1 (stereo not drawn)", "observed": "cell-free assay", "technique": "competition with immobilised ligand", "concentration": "1 µM", "endpoint": "remaining binding", "result": "86%"}
{"SMILES": "Cn1c2c(c3ccc(Cl)c(Cl)c31)C(C#N)C1(CCNCC1)NC2=O (racemic)", "observed": "thermal stability", "technique": "DSF", "concentration": "10 µM", "endpoint": "ΔTm", "result": "0.9 °C"}
{"SMILES": "Cn1nc(C(=O)NCc2ccc(C(=O)O)cc2)cc1-c1ccc2[nH]ccc2c1", "observed": "cell-free assay", "technique": "competition with immobilised ligand", "concentration": "0.1 µM", "endpoint": "remaining binding", "result": "100%"}
{"SMILES": "CCOc1cc(-c2nncn2C)ccc1Nc1ncc2cc(C)nc(NCC(C)(C)C)c2n1", "observed": "enzyme activity", "mode": "inhibitor", "technique": "FRET", "concentration": "1 µM", "endpoint": "inhibition", "result": "< 15%"}
{"SMILES": "CNC(=O)Nc1ccc2c(c1)[C@@]1(CC2)OC(=O)N(CC(=O)N(Cc2ccc(F)cc2)[C@@H](C)C(F)(F)F)C1=O", "observed": "cell-free assay", "technique": "competition with immobilised ligand", "concentration": "1 µM", "endpoint": "remaining binding", "result": "100%"}
{"SMILES": "Cn1c2c(c3ccc(Cl)c(Cl)c31)C(C#N)C1(CCOCC1)NC2=O (stereo not drawn)", "observed": "thermal stability", "technique": "DSF", "concentration": "10 µM", "endpoint": "ΔTm", "result": "-0.1 °C"}
{"SMILES": "O=C1NC(=O)c2cc(Nc3ccc(F)cc3)c(Nc3ccc(F)cc3)cc21", "observed": "cell-free assay", "concentration": "0.5 µM", "endpoint": "remaining signal", "result": "86.8%"}
{"SMILES": "Cn1c2c(Cl)c(Cl)ccc2c2cn[nH]c(=O)c21", "observed": "thermal stability", "technique": "DSF", "concentration": "10 µM", "endpoint": "ΔTm", "result": "0.1 °C"}
{"SMILES": "Nc1ncnc2occ(-c3ccc(NC(=O)Nc4cc(C(F)(F)F)ccc4F)cc3)c12", "observed": "cell-free assay", "mode": "inhibitor", "concentration": "20 µM", "endpoint": "remaining signal", "result": "43%"}
